Results on six molecules are retold here after PMC9057237 (RSC Advances, 2020).

Data set [1] relates to SARS-CoV-2 M^pro. The following applies: read-out: M^pro inhibition IC50; cited from earlier work.
For data set [2], the system named is human neutrophils. The experiment in a line: Superoxide anion generation in fMLF/cytochalasin B-induced human neutrophils. In kind it is cell-based. Conditions: for IC50: read-out: Superoxide anion generation IC50. In short, it runs like this:
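Human neutrophils taken from venous blood of healthy volunteers aged 20–30 years. Superoxide from activated cells measured as ferricytochrome c reduction. Pure compounds tested at 0.3–10 μM. Mean ± S.E.M., n = 3–6, vs 0.1% DMSO control; IC50 is the concentration giving 50% inhibition.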

Data set [3] deals with human neutrophils. The experiment in a line: Elastase release in fMLF/cytochalasin B-induced human neutrophils. Conditions: for inhibition at 10 µM / IC50: Homo sapiens, Neutrophil; for inhibition at 10 µM: read-out: Elastase release % Inhibition; for IC50: read-out: Elastase release IC50. In kind it is cell-based. The method in brief:
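Neutrophils isolated from venous blood of healthy adult volunteers aged 20–30 years. Release from activated cells measured with MeO-Suc-Ala-Ala-Pro-Val-p-nitroanilide as elastase substrate. Pure compounds tested at 0.3–10 μM. LY294002 as positive control. Mean ± S.E.M., n = 3–6, vs 0.1% DMSO control; IC50 is the concentration giving 50% inhibition.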

Data set [4] concerns RBL-2H3 cells. Description: MTT cell viability assay. In kind it is cell-based, rat. Conditions: 100 μM; MTT. In short, it runs like this:
(§1)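 Cells grown in DMEM with 10% FBS, penicillin (100 U mL−1) and streptomycin (100 μg mL−1) at 37 °C under humidified 5% CO2. Pure compounds tested at 1 to 400 μM; viability read by MTT assay. Mean, n = 3, relative to untreated (DMSO) control.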

The test system of data set [5] is RBL-2H3 cells. The experiment in a line: A23187-induced degranulation. In kind it is cell-based, rat. Conditions: mean ± S.E.M.
For data set [6], the system named is RBL-2H3 cells. The experiment in a line: Antigen-induced degranulation. In kind it is cell-based, rat. The following applies: for % Inhibition of antigen-induced degranulation: mean ± SEM.
Data set [7] has as its system human neutrophil elastase. The following applies: read-out: Human neutrophil elastase IC50; previous study; cited from earlier work.
Data set [8] in a line: MTT cell viability assay. In kind it is cell-based, rat. The following applies: rat, RBL-2H3 cells. In short, it runs like this: as §1
Data set [9] concerns the target T1, neutrophil elastase (NE) (Homo sapiens, UniProt P08246).
T1 sequence (P08246 30-247 limits assumed): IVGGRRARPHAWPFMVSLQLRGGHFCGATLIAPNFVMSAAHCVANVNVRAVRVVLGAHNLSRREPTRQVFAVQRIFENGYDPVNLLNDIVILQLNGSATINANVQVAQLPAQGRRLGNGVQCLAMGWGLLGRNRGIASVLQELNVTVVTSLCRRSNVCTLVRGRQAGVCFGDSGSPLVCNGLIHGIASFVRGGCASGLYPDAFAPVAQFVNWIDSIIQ
The experiment in a line: Cell-free elastase enzymatic activity assay. In kind it is biochemical. The following applies: read-out: Inhibition of elastase enzyme activity. The method in brief:
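Neutrophils (6 × 10^5 cells per mL) preheated 5 min at 37 °C with CaCl2 (1 mM), primed with CB (1.5 μg mL−1) for 2 min, then fMLF (0.1 μM) to release elastase. Cell-free supernatant taken after centrifugation (1000g, 5 min, 4 °C), warmed to 37 °C and given test compound (10 μM) or DMSO for 2 min. MeO-Suc-Ala-Ala-Pro-Val-p-nitroanilide (100 μM) added for 10 min; A405 read. Mean ± S.E.M., n = 4; t-test.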

Where [10] appears, read: at 10 μM, fMLF/CB-induced human neutrophils, mean ± S.E.M.
Setting [11] is: Homo sapiens, Neutrophil, read-out: Superoxide anion generation % Inhibition.

Turning to `O=c1cc(-c2ccc(O)c(-c3c(O)cc(O)c4c(=O)cc(-c5ccc(O)cc5)oc34)c2)oc2cc(O)cc(O)c12` [amentoflavone], the IC50 in data set [1] is 8.3 µM.
penduletin [Compound 8]: in data set [2] (setting [10]), the “Superoxide anion generation % Inhibition” value was determined as 73.76 ± 5.24%. Also, the “Elastase release % Inhibition” value in [3] (setting [10]) is reported as 33.00 ± 7.94%. Further, the “% Viability, RBL-2H3” value in data set [4] is more than 90%. The results for the “% Inhibition of A23187-induced degranulation” value in data set [5] (1 μM) and in data set [5] (10 μM) were 4.8 ± 3.9% and 25.1 ± 7.3%, respectively. The “% Inhibition of antigen-induced degranulation” value in [6] (1 μM) is given as 33.9 ± 8.6 %; in data set [6] (10 μM) it was 85.8 ± 5.1 %. Further, the IC50 in data set [6] (read-out: Antigen-induced degranulation IC50) was 3.8 µM; in [7], 65.4 µM.
In the case of `COc1cc(O)c2c(=O)c(OC)c(-c3ccc(O)c(OC)c3)oc2c1` [Compound 9, pachypodol], the results for the inhibition at 10 µM in data set [2] (setting [11]), in [3] and in data set [9] were 67.5 ± 4.55%, 31.6 ± 5.02% and 20.3 to 27.1%, respectively. The IC50 in data set [2] (Homo sapiens, Neutrophil) was 6.07 ± 0.65 µM; in [3], more than 10 µM. Also, the viability at 100 µM in data set [8] is more than 90%.
`CN1CCCC(n2nc(Cc3ccc(Cl)cc3)c3ccccc3c2=O)CC1` (stereo not drawn) [Azelastine, reference compound] displayed a viability at 20 µM in [8] of more than 90%.
Turning to `O=c1c(-c2ccc(O)cc2)coc2cc(O)cc(O)c12` [Genistein, reference compound], the inhibition at 3 µM in [2] (setting [11]) was 67%. Also, the IC50 in data set [2] (Homo sapiens, Neutrophil) worked out at 1.52 ± 0.17 µM; in data set [3] it was 16.3 ± 4.26 µM. In addition, the inhibition at 10 µM in [3] came to 31.6 ± 7.29%.
Regarding `COc1cc(O)c2c(=O)c(OC)c(-c3ccc(O)cc3)oc2c1` [Compound 7, kumatakenin], the inhibition at 10 µM in data set [2] (setting [11]) was 24.1 ± 2.75%; in [3], 22.9 ± 4.29%; in data set [9] it was 20.3 to 27.1%. For the same molecule, the IC50 is more than 10 µM in data set [2] (Homo sapiens, Neutrophil) and more than 10 µM in [3]. In data set [8], this molecule returned a viability at 100 µM of more than 90%.
